Experimental data reported in ChEMBL document CHEMBL1133942, “Synthesis and bioactivities of novel pyridazine derivatives: inhibitors of interleukin-1 beta (IL-1beta) production” (Bioorg Med Chem Lett, 2001).
Active and inactive are the calls of the source. No cut-off for these calls is given here.

Experiments:
HL-60 = assay: Inhibitory concentration against interleukin-1 beta production in HL-60 cells stimulated with lipopolysaccharide (LPS).; type: functional, cell-based; conditions: Homo sapiens
How it was run: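 IC50 obtained by comparing IL-1β yield with an untreated control to which no test compound was added.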

Mus musculus [1] = assay: Observation of behavior in mice following 30 mg/kg i.p. administration; No significant change.; type: functional, organism-based; design: dose 30 mg/kg
Mus musculus [2] = assay: Observation of behavior in mice after ip administration at the dose of 30 mg/kg; Weak sedation; type: functional, organism-based; design: dose 30 mg/kg
Mus musculus [3] = species: Mus musculus; assay: Number of dead mice/total number of mice used; 6/8; type: ADME, organism-based; conditions: in vivo
Mus musculus [4] = assay: Observation of behavior in mice after ip administration at the dose of 30 mg/kg; symptoms were tremor, dyspnea, difficulty in walking and death; type: functional, organism-based; design: dose 30 mg/kg
Mus musculus [5] = assay: Observation of behavior in mice after ip administration at the dose of 30 mg/kg; Depression of spontaneous locomotor activity; type: functional, organism-based; design: dose 30 mg/kg

COc1ccc(-c2cc(Oc3ccccc3)nnc2-c2ccc(OC)cc2)cc1 was tested, and the IC50 (HL-60) was 100 nM and the Symptoms (Mus musculus [1]) was “No significant change”.

With COc1ccc(-c2ncc(C#N)nc2-c2ccc(OC)cc2)cc1 the IC50 (HL-60) was 6600 nM and the Symptoms (Mus musculus [2]) was “Weak sedation”.

COc1ccc(-c2cc(Oc3ccc(Cl)cc3Cl)nnc2-c2ccc(OC)cc2)cc1 was tested, and the IC50 (HL-60) was 2540 nM and the Symptoms (Mus musculus [1]) was “No significant change”.

For COc1ccc(-c2cc(Oc3cccc([N+](=O)[O-])c3)nnc2-c2ccc(OC)cc2)cc1, the IC50 (HL-60) was 2360 nM and the Symptoms (Mus musculus [1]) was “No significant change”.

COc1ccc(-c2cc(Sc3ccc(F)cc3F)nnc2-c2ccc(OC)cc2)cc1 was tested, and the IC50 (HL-60) was 1870 nM and the Symptoms (Mus musculus [2]) was “Weak sedation”.

With COc1ccc(-c2cc(Oc3ccncc3)nnc2-c2ccc(OC)cc2)cc1 the IC50 (HL-60) was 1240 nM and the Symptoms (Mus musculus [1]) was “No significant change”.

In the case of COc1ccc(-c2cnc(C#N)nc2-c2ccc(OC)cc2)cc1, the IC50 (HL-60) is reported as 2880 nM and the Symptoms (Mus musculus [1]) is reported as “No significant change”.

For COc1ccc(-c2cc(Oc3c(F)cccc3F)nnc2-c2ccc(OC)cc2)cc1, the IC50 (HL-60) was 350 nM and the Symptoms (Mus musculus [1]) was “No significant change”.

Work on COc1ccc(-c2cc(Oc3cc(F)ccc3F)nnc2-c2ccc(OC)cc2)cc1 yielded an IC50 (HL-60) of 180 nM.

With C[C@]12C=CC(=O)C=C1CCC1[C@@H]2[C@@H](O)C[C@@]2(C)[C@H]1CC[C@]2(O)C(=O)CO (single isomer, unassigned) [PREDNISOLONE] the IC50 (HL-60) was 760 nM and the Symptoms (Mus musculus [1]) was “inactive”.

With COc1ccc(-c2cc(Oc3cc(F)cc(F)c3)nnc2-c2ccc(OC)cc2)cc1 the IC50 (HL-60) was 1380 nM and the Symptoms (Mus musculus [1]) was “No significant change”.

For COc1ccc(-c2cc(Nc3ccc(F)cc3F)nnc2-c2ccc(OC)cc2)cc1, the IC50 (HL-60) was 1920 nM and the Symptoms (Mus musculus [1]) was “No significant change”.

With COc1ccc(-c2cc(Oc3c(F)c(F)cc(F)c3F)nnc2-c2ccc(OC)cc2)cc1 the IC50 (HL-60) was 190 nM and the Symptoms (Mus musculus [1]) was “No significant change”.

COc1ccc(-c2cc(-c3ccccc3)nnc2-c2ccc(OC)cc2)cc1 was tested, and the IC50 (HL-60) was 2810 nM and the Symptoms (Mus musculus [1]) was “No significant change”.

COc1ccc(-c2cc(Oc3ccccc3C#N)nnc2-c2ccc(OC)cc2)cc1 was tested, and the IC50 (HL-60) was 150 nM and the Symptoms (Mus musculus [1]) was “No significant change”.

For COc1ccc(-c2cc(Sc3cc(Cl)c(Cl)c(Cl)c3)nnc2-c2ccc(OC)cc2)cc1, the IC50 (HL-60) was 200 nM and the Symptoms (Mus musculus [1]) was “No significant change”.

COc1ccc(-c2cc(Nc3cc(OC)c(OC)c(OC)c3)nnc2-c2ccc(OC)cc2)cc1 was tested, and the IC50 (HL-60) was > 100000 nM and the Symptoms (Mus musculus [1]) was “No significant change”.

COc1ccc(-c2cc(Oc3ccc(F)c(F)c3)nnc2-c2ccc(OC)cc2)cc1 was tested, and the IC50 (HL-60) was 460 nM.

For COc1ccc(-c2cc(C#N)nnc2-c2ccc(OC)cc2)cc1, the IC50 (HL-60) was 90 nM, the Activity (Mus musculus [3]) was 6 and the Symptoms (Mus musculus [4]) was “Tremor, dyspnea, difficulty in walking and death”.

With COc1ccc(-c2cc(Oc3ccc([N+](=O)[O-])cc3)nnc2-c2ccc(OC)cc2)cc1 the IC50 (HL-60) was 630 nM and the Symptoms (Mus musculus [1]) was “No significant change”.

In the case of COc1ccc(-c2cc(Oc3ccc(F)cc3F)nnc2-c2ccc(OC)cc2)cc1, the IC50 (HL-60) is reported as 2320 nM and the Symptoms (Mus musculus [5]) is reported as “Depression of spontaneous locomotor activity”.

COc1ccc(-c2cc(Oc3ccc(C#N)cc3)nnc2-c2ccc(OC)cc2)cc1 was tested, and the IC50 (HL-60) was > 100000 nM and the Symptoms (Mus musculus [1]) was “No significant change”.

In the case of COc1ccc(-c2cc(Sc3ccccc3)nnc2-c2ccc(OC)cc2)cc1, the IC50 (HL-60) is reported as 20500 nM and the Symptoms (Mus musculus [1]) is reported as “No significant change”.

With COc1ccc(-c2cc(Oc3c(F)c(F)c(F)c(F)c3F)nnc2-c2ccc(OC)cc2)cc1 the IC50 (HL-60) was 40 nM and the Symptoms (Mus musculus [5]) was “Depression of spontaneous locomotor activity”.

For COc1ccc(-c2cc(Oc3cccc(C#N)c3)nnc2-c2ccc(OC)cc2)cc1, the IC50 (HL-60) was 160 nM.

In the case of COc1ccc(-c2cc(NCc3ccccc3)nnc2-c2ccc(OC)cc2)cc1, the IC50 (HL-60) is reported as > 100000 nM.

Molecule COc1ccc(Oc2cc(-c3ccc(OC)cc3)c(-c3ccc(OC)cc3)nn2)cc1 has an IC50 (HL-60) of 450 nM.

COc1ccc(-c2cc(Oc3cccc(F)c3F)nnc2-c2ccc(OC)cc2)cc1 was tested, and the IC50 (HL-60) was 120 nM and the Symptoms (Mus musculus [1]) was “No significant change”.

In the case of CCCN(c1cc(-c2ccc(OC)cc2)c(-c2ccc(OC)cc2)nn1)c1ccc(F)cc1F, the IC50 (HL-60) is reported as 3160 nM and the Symptoms (Mus musculus [1]) is reported as “No significant change”.
